VIM-2 inh: inhibitors of Pseudomonas aeruginosa VIM-2 metallo-beta-lactamase. purified VIM-2, nitrocefin hydrolysis, epi-absorbance fluorescence. inhibition, % at 5.6 µM. 290,000 tested, 0.89% active. AID 1527;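 active = inhibition above the mean of all tested compounds plus 3 SD, cutoff set per screening run, cut at about 7.5% in these data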;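 note: red hydrolysis product quenches plate fluorescence so inhibitors raise well fluorescence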
Mdm2 MdmX PPI: disrupts the human Mdm2-MdmX interaction | 330,000 tested, 3% active | AID 485346 | SaOS-2 split-luciferase Mdm2/MdmX complementation, luminescence | inhibition, % at 8 µM;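 active = inhibition of at least 50% at 8 µM in the primary screen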
Target sequence (O15151 whole entry, looked up): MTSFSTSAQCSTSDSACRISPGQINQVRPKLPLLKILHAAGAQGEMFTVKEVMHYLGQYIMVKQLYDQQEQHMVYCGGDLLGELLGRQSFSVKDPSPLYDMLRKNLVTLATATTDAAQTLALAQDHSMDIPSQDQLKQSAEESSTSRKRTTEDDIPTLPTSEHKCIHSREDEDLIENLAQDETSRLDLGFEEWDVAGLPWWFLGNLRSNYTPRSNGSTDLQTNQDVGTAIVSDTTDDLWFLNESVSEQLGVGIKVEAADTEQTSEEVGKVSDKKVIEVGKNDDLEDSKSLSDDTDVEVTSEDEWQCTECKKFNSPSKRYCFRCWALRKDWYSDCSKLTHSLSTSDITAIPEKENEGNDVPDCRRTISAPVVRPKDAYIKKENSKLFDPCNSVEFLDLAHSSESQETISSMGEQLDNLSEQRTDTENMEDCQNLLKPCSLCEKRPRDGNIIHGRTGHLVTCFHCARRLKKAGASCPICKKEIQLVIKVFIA
Target sequence (Q00987 whole entry, looked up): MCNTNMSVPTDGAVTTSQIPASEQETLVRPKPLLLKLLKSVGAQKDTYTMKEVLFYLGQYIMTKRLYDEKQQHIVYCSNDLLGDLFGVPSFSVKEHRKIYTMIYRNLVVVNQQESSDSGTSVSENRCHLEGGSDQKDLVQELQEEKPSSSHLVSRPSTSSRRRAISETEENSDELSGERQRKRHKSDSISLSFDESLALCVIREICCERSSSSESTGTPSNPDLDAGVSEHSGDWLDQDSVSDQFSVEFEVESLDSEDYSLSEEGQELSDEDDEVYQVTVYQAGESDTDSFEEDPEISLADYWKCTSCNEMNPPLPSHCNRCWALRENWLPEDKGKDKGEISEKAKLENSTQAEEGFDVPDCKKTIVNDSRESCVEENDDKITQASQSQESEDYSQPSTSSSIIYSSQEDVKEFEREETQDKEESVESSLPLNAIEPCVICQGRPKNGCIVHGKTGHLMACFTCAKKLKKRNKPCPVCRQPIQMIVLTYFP
697 NFkB inh: inhibitors of the PMA/ionomycin-induced NF-kB reporter in 697 B cells; 330,000 tested, 0.33% active; inhibition, % at 4 µM; 697 B-cell NF-kB luciferase reporter, 16 h; AID 435022; in the data active = inhibition above about 35%
aSyn UTR inh: 5' untranslated region of α-synuclein, MLPCN primary screen; alpha-synuclein 5'UTR reporter, inhibitor activity; AID 1813; 300,000 tested, 0.82% active; inhibition, % (tested at 7.5 µM); in the data active = inhibition above about 60%; inconclusive = no clear call, values can overlap the other calls;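 note: H4 neuroglioblastoma cells stably carrying SNCA 5'UTR luciferase fusion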
Jurkat NFkB inh: lowers PMA/ionomycin-induced NF-kB signal in Jurkat cells | PMA/ionomycin-induced NF-kB luciferase reporter, luminescence | inhibition, % at 4 µM | 330,000 tested, 0.53% active; in the data active = inhibition above about 50%
IMP-1 inh: inhibitors of Pseudomonas aeruginosa IMP-1 metallo-beta-lactamase; purified IMP-1, nitrocefin hydrolysis, epi-absorbance fluorescence; inhibition, % at 5.6 µM; 290,000 tested, 0.45% active;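 active = inhibition above the mean plus 3 SD of all compounds in the same screening run, cut at about 4.5% in these data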
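System: purified IMP-1 / Input: IMP-1 dispensed at 0.2 nM / Medium: 50 mM HEPES pH 7.1, 50 µM ZnSO4, 0.05% Brij 35 / Timing: 15 min enzyme–compound preincubation, then 25 min nitrocefin reaction, 25 °C / Technique: plate fluorescence quenching by hydrolysis product, ex 480/em 530 nm / Repeats: singlicate testing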
Mdm2-MdmX conf: human Mdm2/MdmX binding inhibition, confirmed. shares compounds with Mdm2 MdmX PPI. luminescent assay. inhibition, % at 8 µM. 10,000 tested, 55% active. AID 489028; in the data active = inhibition above about 40%
FLuc counter: inhibits full-length luciferase, flagging false Mdm2/MdmX hits; shares compounds with Mdm2 MdmX PPI; inhibition, % at 8 µM; SaOS-2 full-length luciferase counterscreen, luminescence; 6,200 tested, 77% active;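 active = mean inhibition at 8 µM reaching about 37%, which flags the compound as non-specific, limit read from the data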;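 note: p53-null SaOS-2 cells with luciferase driven by a doxycycline-inducible promoter; compound on cells about two nights before reading with doxycycline added after day one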
Hits are given with their value; 0 = inactive; ? = inconclusive; - = no result given. Only some compounds are listed: those with a hit (about 4.7% of all), similar ones and a draw of the others.

SMILES	VIM-2 inh	Mdm2 MdmX PPI	697 NFkB inh	aSyn UTR inh	Jurkat NFkB inh	IMP-1 inh	Mdm2-MdmX conf	others
CCOc1ccc(-c2c(C(=O)N/N=C(\C)c3cccnc3)nnn2-c2nonc2N)cc1	0	64.0	0	0	0	0	0
CCN(C(=O)CN1C(=O)NC(c2ccccc2)(c2ccc(C)c(C)c2)C1=O)C1CCS(=O)(=O)C1 (configuration not stated)	-	0	0	-	0	-	-
N/C(=N\OC(=O)c1ccc(Cl)c([N+](=O)[O-])c1)c1ccccc1	0	65	0	0	0	0	0
CCC(C)c1ccc(NC(=O)CN(C)CC(=O)Nc2cccc(OC)c2)cc1 (configuration not stated)	0	0	0	0	0	0	-
Cc1ccc(C(=O)O/N=C(\N)c2ccc(Br)cc2)cc1C	0	99.5	0	0	0	0	82.8	FLuc counter=116.4
CCN(CC)CCOc1ccc(/C(=C(/Cl)c2ccccc2)c2ccccc2)cc1	0	69	0	0	0	0	0	FLuc counter=76
CN(c1ccc(OCC(=O)Nc2ccccc2C(=O)O)cc1)S(=O)(=O)c1ccc(Cl)cc1	-	90	0	-	0	-	40	FLuc counter=39
Cc1ccc(C)c(NC(=O)CN(C)C(=O)CN2C(=O)C3CCCCC3C2=O)c1 (configuration not stated)	-	0	0	0	0	-	-
COC(=O)COc1ccc(NC(=O)Cn2nc(-c3ccccc3)c3ccccc3c2=O)cc1	0	81	0	0	0	0	49	FLuc counter=89
Cc1cc(NC(=O)c2ccc(F)cc2F)n(-c2nc3ccccc3[nH]2)n1	0	66	0	0	0	0	0	FLuc counter=0
O=C(CNC(=O)c1ccc(Cl)cc1Cl)NCCCn1ccnc1	0	0	0	0	0	0	-
COc1ccc(Nc2ccc3c(c2)=NC2(CCCCC2)[N+]=3[O-])cc1	0	100	0	0	0	0	59	FLuc counter=39
CC(=O)c1ccc(NS(=O)(=O)c2ccc(C)cc2)cc1	0	0	0	0	0	0	-
COc1ccc(S(=O)(=O)N2CCC(C(=O)N(C)Cc3ccc(C)o3)CC2)cc1OC	-	0	0	-	0	-	-
Cc1ccc(NC(=O)CN(Cc2ccco2)Cc2ccccc2O)cc1C	0	0	0	0	0	0	-
Cc1ccc(NS(=O)(=O)c2ccc3c(c2)n(C)c(=O)n3C)cc1C	0	0	0	0	0	0	-
O=[N+]([O-])c1ccc(S(=O)(=O)N/N=C/c2ccsc2)cc1	0	0	0	0	0	0	-
CCN(CC)c1ccc2cc(/C(N)=N/NC(=O)c3cccs3)c(=O)oc2c1	0	84.8	0	0	0	0	70.8	FLuc counter=84.1
COc1cc(C(=O)Nc2nc3ccccc3[nH]2)cc(OC)c1OC	0	0	0	0	0	0	-
Cc1ccc(S(=O)(=O)n2cc(-c3ccccc3)c3ccccc32)cc1	-	62.9	0	-	0	-	56.5	FLuc counter=82.1
CCOc1ccc(NC(=O)Nc2cc(OCC(F)(F)F)cc(OCC(F)(F)F)c2)cc1	0	0	0	0	0	0	-
CN(C)S(=O)(=O)c1ccc(NC(=O)c2c(F)cccc2Cl)cc1	0	0	0	0	0	0	-
COc1ccc(/C=N/NC(=S)Nc2cc(S(=O)(=O)N3CCOCC3)ccc2N2CCOCC2)cc1O	0	50.7	0	0	0	0	45.1	FLuc counter=83.3
CC(C)OCCCNC(=O)c1cc(S(=O)(=O)N2CCc3ccccc32)cn1C	0	0	0	0	0	0	-
O=[N+]([O-])c1ccc(O)c(Nc2ncnc3ccc(Br)cc23)c1	0	0	0	0	0	0	-
SMILES	VIM-2 inh	Mdm2 MdmX PPI	697 NFkB inh	aSyn UTR inh	Jurkat NFkB inh	IMP-1 inh	Mdm2-MdmX conf	others
COc1cc(C2CC(c3cccs3)=NN2C(=O)CCl)ccc1OC(F)F (configuration not stated)	0	99	0	107	0	0	100	FLuc counter=51
O=C(Nc1nc(-c2ccccn2)cs1)Nc1ccc(F)cc1F	0	58.6	0	0	0	0	44.5	FLuc counter=50.8
Cn1c(=O)c(C(=O)Nc2ccccc2S(N)(=O)=O)c(O)c2ccccc21	0	0	0	0	0	0	-
O=C(c1ccco1)N1CCN(C(=O)c2ccc(CS(=O)c3ccc(F)cc3)o2)CC1 (configuration not stated)	0	0	0	0	0	0	-
Cc1ccc(S(=O)(=O)N(CC(=O)Nc2ccc(C)cc2C)C(=O)N2CCN(C)CC2)cc1	-	0	0	0	0	-	-
CCOC(=O)c1c(NC(=O)c2cc(C)on2)c2cc([N+](=O)[O-])ccc2n1C	0	85	0	0	0	0	0
CN1CCN(CCCN(Cc2ccco2)C(=S)Nc2ccc(Cl)cc2)CC1	0	0	0	0	0	0	-
Cc1ccc(C(=O)Nc2nc3ccccc3[nH]2)cc1	0	64.0	0	68.1	0	0	48.8	FLuc counter=57.5
CCOc1cc(CNCc2ccccc2)ccc1OCc1ccc(Cl)cc1	0	55	0	0	0	0	0
COc1cc(/C=C/c2nc3ccccc3s2)cc(OC)c1O	0	0	0	0	0	0	-
O=C(COC(=O)c1cc[n+]([O-])cc1)Nc1ccc(Cl)cc1C(F)(F)F	-	0	0	0	0	-	-
O=C(COC(=O)c1n[nH]c2ccccc12)NC(=O)NC12CC3CC(CC(C3)C1)C2	0	54	0	0	0	0	0	FLuc counter=72
COc1cccc(-c2nc(-c3ccc(NC(=O)c4cccnc4)cc3)no2)c1	0	0	0	0	0	0	-
c1cc(Nc2ncnc3sc4c(c23)CCC4)ccn1	0	0	0	0	0	0	-
CC(=O)Nc1nc2cccc([N+](=O)[O-])c2s1	0	0	0	0	0	0	-
Cc1cccc(NC(=O)CSc2nc3ccccc3nc2N2CCCC2)c1	0	84.8	0	0	0	0	45.4	FLuc counter=80.9
CN1CCN2c3ncccc3Cc3ccccc3C2C1 (configuration not stated)	-	0	0	0	0	-	-
COc1ccc(N2CCN(C(=O)CC3NC4CCCCC4NC3=O)CC2)cc1 (configuration not stated)	0	0	0	0	0	0	-
CCc1nnc(NC(=O)c2ccc(-c3ccccc3F)o2)s1	0	0	0	0	0	0	-
CCCC(O)(CCC)C(=O)NN(C(=O)CCl)c1ccccc1	0	57.6	0	0	0	0	0
Brc1ccc(-c2nnc3ccc(N4CCN(c5ccccc5)CC4)nn23)cc1	0	100	0	0	0	0	45	FLuc counter=77
COc1ccc(/C=C2\N=C(c3ccccc3Cl)NC2=O)cc1	0	-	-	0	-	0	-
CC(C)Cn1c2c(c(=O)[nH]c1=O)C(C(F)(F)F)(C(F)(F)F)N=C(CCC1CCCCC1)N2	0	52	0	0	0	0	71	FLuc counter=52
Cn1ncc(SCc2ccccc2)c(Cl)c1=O	0	52	0	0	0	0	0
COc1cc(C(=O)NC2CCCCC2)ccc1OCc1ccc(Cl)cc1Cl	0	57.8	0	0	0	0	0
